Test results taken from ChEMBL document CHEMBL1137781, “Synthesis and preclinical evaluation of novel PET probes for P-glycoprotein function and expression” (J Med Chem, 2009).

Experiments:
[1] = system: Pancreas; test: Biodistribution in Wistar rat pancreas at 38+/-8 MBq, iv after 80 mins; format: ADME, organism-based; details: in vivo
In short: (§1)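 Male Wistar rats (12 h light/dark, chow ad libitum) were fitted with a femoral arterial cannula under isoflurane. They were pretreated via tail vein with saline, cyclosporin A (50 mg/kg), or nonradioactive tracer compound (15 mg/kg; 10 mg/mL in saline with 35% ethanol). The 11C tracer was then given via penile vein, followed by 76 min microPET. Animals were then terminated; excised tissues were weighed and gamma-counted with decay correction. Values are SUVs (tissue MBq/g × body weight g / injected MBq).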

[2] = system: Muscle tissue; test: Biodistribution in Wistar rat muscle at 38+/-8 MBq, iv after 80 mins; format: ADME, organism-based; details: in vivo; in short: as §1
[3] = system: Kidney; test: Biodistribution in Wistar rat kidney at 38+/-8 MBq, iv after 80 mins; format: ADME, organism-based; details: in vivo; in short: as §1
[4] = system: Liver; test: Biodistribution in Wistar rat liver at 38+/-8 MBq, iv after 80 mins; format: ADME, organism-based; details: in vivo; in short: as §1
[5] = system: Ileum; test: Biodistribution in Wistar rat ileum at 38+/-8 MBq, iv after 80 mins; format: ADME, organism-based; details: in vivo; in short: as §1
[6] = system: Heart; test: Biodistribution in Wistar rat heart at 38+/-8 MBq, iv after 80 mins; format: ADME, organism-based; details: in vivo; in short: as §1
[7] = Biodistribution in Wistar rat fat at 38+/-8 MBq, iv after 80 mins; format: ADME, organism-based, Adipose tissue; details: in vivo; in short: as §1
[8] = system: Duodenum; test: Biodistribution in Wistar rat duodenum at 38+/-8 MBq, iv after 80 mins; format: ADME, organism-based; details: in vivo; in short: as §1
[9] = system: Colon; test: Biodistribution in Wistar rat colon at 38+/-8 MBq, iv after 80 mins; format: ADME, organism-based; details: in vivo; in short: as §1
[10] = system: Bone; test: Biodistribution in Wistar rat bone at 38+/-8 MBq, iv after 80 mins; format: ADME, organism-based, Bone element; details: in vivo
[11] = system: Striatum; test: Biodistribution in Wistar rat striatum at 38+/-8 MBq, iv after 80 mins; format: ADME, organism-based; details: in vivo
[12] = system: Pons; test: Biodistribution in Wistar rat pons at 38+/-8 MBq, iv after 80 mins; format: ADME, organism-based; details: in vivo
[13] = Biodistribution in Wistar rat parietal/temporal/occipital cortex at 38+/-8 MBq, iv after 80 mins; format: ADME, organism-based; details: in vivo; in short: as §1
[14] = Biodistribution in Wistar rat medulla at 38+/-8 MBq, iv after 80 mins; format: ADME, organism-based, Medulla of organ; details: in vivo; in short: as §1
[15] = system: Hippocampus; test: Biodistribution in Wistar rat hippocampus at 38+/-8 MBq, iv after 80 mins; format: ADME, organism-based; details: in vivo; in short: as §1
[16] = Biodistribution in Wistar rat frontal cortex at 38+/-8 MBq, iv after 80 mins; format: ADME, organism-based; details: in vivo; in short: as §1
[17] = Biodistribution in Wistar rat entorhinal cortex at 38+/-8 MBq, iv after 80 mins; format: ADME, organism-based; details: in vivo; in short: as §1
[18] = Biodistribution in Wistar rat cingulate cortex at 38+/-8 MBq, iv after 80 mins; format: ADME, organism-based; details: in vivo; in short: as §1
[19] = system: Cerebellum; test: Biodistribution in Wistar rat cerebellum at 38+/-8 MBq, iv after 80 mins; format: ADME, organism-based; details: in vivo
[20] = Biodistribution in Wistar rat bulbus olfactorius at 38+/-8 MBq, iv after 80 mins; format: ADME, organism-based, Olfactory bulb; details: in vivo
[21] = Biodistribution in Wistar rat amygdala at 38+/-8 MBq, iv after 80 mins; format: ADME, organism-based; details: in vivo
[22] = system: Plasma; test: Biodistribution in Wistar rat plasma at 38+/-8 MBq, iv after 60 mins; format: ADME, organism-based; details: in vivo, 1 h
[23] = Biodistribution in Wistar rat red blood cells at 38+/-8 MBq, iv after 80 mins; format: ADME, organism-based, Erythrocyte; details: in vivo
[24] = system: Plasma; test: Biodistribution in Wistar rat plasma at 38+/-8 MBq, iv after 80 mins; format: ADME, organism-based; details: in vivo
In short: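 Male Wistar rats under isoflurane were given tracer via the penile vein after tail-vein pretreatment with saline or drug. At the end of a 76 min microPET scan the anesthetized animals were terminated. Blood was collected and centrifuged 5 min at 1000g for plasma. Plasma was weighed, γ-counted with decay correction and expressed as SUV (tissue MBq/g × body weight/injected dose).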

[25] = system: Rattus norvegicus; test: AUC in 50 mg/kg cyclosporin A pretreated Wistar rat at 49+/-11 MBq, iv; format: ADME, organism-based, Plasma; design: dose 50 mg/kg, route intravenous; details: in vivo
In short: (§2)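 Male Wistar rats with a femoral arterial cannula placed under isoflurane. Saline or cyclosporin A (50 mg/kg, commercial solution) given via tail vein, then the [11C] tracer via penile vein. Dynamic microPET over the brain for 76 min, with 14 arterial samples to 60 min. Plasma counted in a γ counter. AUC of whole-brain or plasma SUV over 0-60 min.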

[26] = system: Rattus norvegicus; test: AUC in Wistar rat at 38+/-8 MBq, iv; format: ADME, organism-based, Plasma; details: in vivo; in short: as §2
[27] = system: Spleen; test: Biodistribution in Wistar rat spleen at 38+/-8 MBq, iv after 80 mins; format: ADME, organism-based; details: in vivo
[28] = Biodistribution in Wistar rat trachea at 38+/-8 MBq, iv after 80 mins; format: ADME, organism-based; details: in vivo
[29] = Biodistribution in 50 mg/kg cyclosporin A pretreated Wistar rat amygdala at 49+/-11 MBq, iv after 80 mins; format: ADME, organism-based; design: dose 50 mg/kg, route intravenous; details: in vivo
In short: (§3)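 Male Wistar rats pretreated with saline or cyclosporin A (50 mg/kg) via tail vein, then given the [11C] tracer via penile vein. Tissues excised after scanning and weighed. γ counting with decay correction. Results as SUV normalized to body weight and injected dose.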

[30] = Biodistribution in 50 mg/kg cyclosporin A pretreated Wistar rat bulbus olfactorius at 49+/-11 MBq, iv after 80 mins; format: ADME, organism-based, Olfactory bulb; design: dose 50 mg/kg, route intravenous; details: in vivo
In short: (§4)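 Male Wistar rats pretreated via tail vein with saline or cyclosporin A (50 mg/kg, commercial solution), then given the [11C] tracer via penile vein. After microPET scanning the anesthetized rats were killed. Tissues were excised and weighed, and blood was centrifuged into plasma and cells. γ counting with decay correction. Results as SUV (tissue MBq/g × body weight/injected dose).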

[31] = system: Cerebellum; test: Biodistribution in 50 mg/kg cyclosporin A pretreated Wistar rat cerebellum at 49+/-11 MBq, iv after 80 mins; format: ADME, organism-based; design: dose 50 mg/kg, route intravenous; details: in vivo; in short: as §4
[32] = Biodistribution in 50 mg/kg cyclosporin A pretreated Wistar rat cingulate cortex at 49+/-11 MBq, iv after 80 mins; format: ADME, organism-based; design: dose 50 mg/kg, route intravenous; details: in vivo; in short: as §4
[33] = Biodistribution in 50 mg/kg cyclosporin A pretreated Wistar rat entorhinal cortex at 49+/-11 MBq, iv after 80 mins; format: ADME, organism-based; design: dose 50 mg/kg, route intravenous; details: in vivo; in short: as §4
[34] = Biodistribution in 50 mg/kg cyclosporin A pretreated Wistar rat frontal cortex at 49+/-11 MBq, iv after 80 mins; format: ADME, organism-based; design: dose 50 mg/kg, route intravenous; details: in vivo
[35] = system: Hippocampus; test: Biodistribution in 50 mg/kg cyclosporin A pretreated Wistar rat hippocampus at 49+/-11 MBq, iv after 80 mins; format: ADME, organism-based; design: dose 50 mg/kg, route intravenous; details: in vivo
[36] = Biodistribution in 50 mg/kg cyclosporin A pretreated Wistar rat medulla at 49+/-11 MBq, iv after 80 mins; format: ADME, organism-based, Medulla of organ; design: dose 50 mg/kg, route intravenous; details: in vivo
[37] = Biodistribution in 50 mg/kg cyclosporin A pretreated Wistar rat parietal/temporal/occipital cortex at 49+/-11 MBq, iv after 80 mins; format: ADME, organism-based; design: dose 50 mg/kg, route intravenous; details: in vivo
[38] = system: Pons; test: Biodistribution in 50 mg/kg cyclosporin A pretreated Wistar rat pons at 49+/-11 MBq, iv after 80 mins; format: ADME, organism-based; design: dose 50 mg/kg, route intravenous; details: in vivo
[39] = system: Striatum; test: Biodistribution in 50 mg/kg cyclosporin A pretreated Wistar rat striatum at 49+/-11 MBq, iv after 80 mins; format: ADME, organism-based; design: dose 50 mg/kg, route intravenous; details: in vivo
[40] = system: Bone; test: Biodistribution in 50 mg/kg cyclosporin A pretreated Wistar rat bone at 49+/-11 MBq, iv after 80 mins; format: ADME, organism-based, Bone element; design: dose 50 mg/kg, route intravenous; details: in vivo; in short: as §3
[41] = system: Colon; test: Biodistribution in 50 mg/kg cyclosporin A pretreated Wistar rat colon at 49+/-11 MBq, iv after 80 mins; format: ADME, organism-based; design: dose 50 mg/kg, route intravenous; details: in vivo; in short: as §4
[42] = system: Duodenum; test: Biodistribution in 50 mg/kg cyclosporin A pretreated Wistar rat duodenum at 49+/-11 MBq, iv after 80 mins; format: ADME, organism-based; design: dose 50 mg/kg, route intravenous; details: in vivo; in short: as §4
[43] = Biodistribution in 50 mg/kg cyclosporin A pretreated Wistar rat fat at 49+/-11 MBq, iv after 80 mins; format: ADME, organism-based, Adipose tissue; design: dose 50 mg/kg, route intravenous; details: in vivo; in short: as §4
[44] = system: Heart; test: Biodistribution in 50 mg/kg cyclosporin A pretreated Wistar rat heart at 49+/-11 MBq, iv after 80 mins; format: ADME, organism-based; design: dose 50 mg/kg, route intravenous; details: in vivo
[45] = system: Ileum; test: Biodistribution in 50 mg/kg cyclosporin A pretreated Wistar rat ileum at 49+/-11 MBq, iv after 80 mins; format: ADME, organism-based; design: dose 50 mg/kg, route intravenous; details: in vivo
[46] = system: Kidney; test: Biodistribution in 50 mg/kg cyclosporin A pretreated Wistar rat kidney at 49+/-11 MBq, iv after 80 mins; format: ADME, organism-based; design: dose 50 mg/kg, route intravenous; details: in vivo
[47] = system: Liver; test: Biodistribution in 50 mg/kg cyclosporin A pretreated Wistar rat liver at 49+/-11 MBq, iv after 80 mins; format: ADME, organism-based; design: dose 50 mg/kg, route intravenous; details: in vivo
[48] = system: Lung; test: Biodistribution in 50 mg/kg cyclosporin A pretreated Wistar rat lung at 49+/-11 MBq, iv after 80 mins; format: ADME, organism-based; design: dose 50 mg/kg, route intravenous; details: in vivo
[49] = system: Muscle tissue; test: Biodistribution in 50 mg/kg cyclosporin A pretreated Wistar rat muscle at 49+/-11 MBq, iv after 80 mins; format: ADME, organism-based; design: dose 50 mg/kg, route intravenous; details: in vivo
[50] = system: Plasma; test: Biodistribution in 50 mg/kg cyclosporin A pretreated Wistar rat plasma at 49+/-11 MBq, iv after 80 mins; format: ADME, organism-based; design: dose 50 mg/kg, route intravenous; details: in vivo
[51] = Biodistribution in 50 mg/kg cyclosporin A pretreated Wistar rat red blood cells at 49+/-11 MBq, iv after 80 mins; format: ADME, organism-based, Erythrocyte; design: dose 50 mg/kg, route intravenous; details: in vivo
[52] = Biodistribution in 50 mg/kg cyclosporin A pretreated Wistar rat trachea at 49+/-11 MBq, iv after 80 mins; format: ADME, organism-based; design: dose 50 mg/kg, route intravenous; details: in vivo

Compound: COc1ccc(CCN([11CH3])CCCC(C#N)(c2ccc(OC)c(OC)c2)C(C)C)cc1OC (configuration not stated)
- SUV [1]: 0.82
- SUV [2]: 0.29
- SUV [3]: 0.61
- SUV [4]: 1.23
- SUV [5]: 0.49
- SUV [6]: 0.24
- SUV [7]: 0.38
- SUV [8]: 0.78
- SUV [9]: 0.32
- SUV [10]: 0.25
- SUV [11]: 0.038
- SUV [12]: 0.034
- SUV [13]: 0.036
- SUV [14]: 0.044
- SUV [15]: 0.036
- SUV [16]: 0.031
- SUV [17]: 0.027
- SUV [18]: 0.027
- SUV [19]: 0.052
- SUV [20]: 0.038
- SUV [21]: 0.034
- SUV [22]: 0.18
- SUV [23]: 0.06
- SUV [24]: 0.13
- AUC [25]: 110%
- AUC [26]: 100%
- SUV [27]: 0.93
- SUV [28]: 0.35
- SUV [29]: 0.62
- SUV [30]: 0.57
- SUV [31]: 0.6
- SUV [32]: 0.5
- SUV [33]: 0.59
- SUV [34]: 0.52
- SUV [35]: 0.54
- SUV [36]: 0.67
- SUV [37]: 0.64
- SUV [38]: 0.68
- SUV [39]: 0.55
- SUV [40]: 0.38
- SUV [41]: 0.4
- SUV [42]: 0.63
- SUV [43]: 0.5
- SUV [44]: 0.3
- SUV [45]: 0.56
- SUV [46]: 1.07
- SUV [47]: 1.84
- SUV [48]: 1.95
- SUV [49]: 0.37
- SUV [50]: 0.17
- SUV [51]: 0.07
- SUV [52]: 0.46
